# A selection: hits, their analogues and other compounds. The true share with any hit is near 4.8%.
# GRIN3A LBD mod: NR3A (human) ligand-binding domain modulation | NR3A LBD differential scanning fluorimetry, Tm shift; 0% = protein alone, 100% = glycine-bound protein | Tm shift relative to glycine control, % at 25 µM | 340,000 compounds, 2.5% hits | AID 1259313;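 active = melting temperature shift of at least 10% of the positive control shift, at one fixed dose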
# PAFAH1B3 FP inh: inhibitors of human PAFAH1B3; Q15102; recombinant PAFAH1B3, FP-rhodamine probe, fluorescence polarization; inhibition, % at 3.39 µM; 340,000 compounds, 0.28% hits;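 active = inhibition above the screen-wide average of all tested compounds plus 3 SD, cut at about 25% in these data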;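 also: 0% = enzyme with DMSO only and 100% = wells lacking PAFAH1B3 protein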
# UCH37 inh: inhibitors of human deubiquitinating enzyme UCH37. Q9Y5K5. purified proteasome/UCH37, Ub-AMC cleavage fluorescence. inhibition, % (no concentration beside the values). 330,000 compounds, 0.33% hits;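 active = mean inhibition over replicate wells above about 20%, limit read from the data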;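 also: 0% = compound-free wells with enzyme and 100% = wells lacking proteasome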
# Target sequence (Q9Y5K5 whole entry, looked up): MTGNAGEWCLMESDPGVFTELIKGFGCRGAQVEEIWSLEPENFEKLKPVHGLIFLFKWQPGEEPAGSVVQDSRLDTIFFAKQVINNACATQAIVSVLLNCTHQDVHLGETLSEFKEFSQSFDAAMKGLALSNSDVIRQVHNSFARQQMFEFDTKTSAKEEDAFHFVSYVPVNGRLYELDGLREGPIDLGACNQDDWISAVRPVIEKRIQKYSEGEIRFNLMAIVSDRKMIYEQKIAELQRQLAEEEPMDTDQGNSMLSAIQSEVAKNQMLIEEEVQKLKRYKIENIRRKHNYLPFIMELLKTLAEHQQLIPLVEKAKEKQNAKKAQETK
#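 Material: Human UCH37 enzyme supplied as purified proteasome complex | Schedule: 30 min compound-proteasome preincubation then 25 min substrate reaction, room temperature | Detection: AMC fluorescence from Ub-AMC cleavage, excitation 355 nm, emission 460 nm | Benchmarks: Wells without proteasome as full block, compound-free enzyme plus substrate as uninhibited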
# PAFAH1B2 FP inh: inhibitors of human PAFAH1B2; P68402; recombinant PAFAH1B2, FP-rhodamine activity probe, fluorescence polarization; inhibition, % at 3.39 µM; 340,000 compounds, 1.2% hits; AID 492953;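 active = inhibition above the mean of all tested compounds plus 3 SD, cut at about 24% in these data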;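 also: 0% = enzyme with DMSO and 100% = wells lacking PAFAH1B2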
# PAFAH2 FP inh: PAFAH2 (human) inhibition; Q99487; recombinant PAFAH2, FP-rhodamine activity probe, fluorescence polarization; inhibition, % at 3.39 µM; 340,000 compounds, 0.99% hits; AID 492956;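 active = inhibition above the mean over all tested compounds plus 3 SD, cut at about 30% in these data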;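 also: inhibitors block probe labeling of enzyme so polarization drops; 0% = enzyme with DMSO and 100% = wells lacking PAFAH2 protein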
# pPAFAH FP inh: inhibitors of human plasma PAF acetylhydrolase (pPAFAH); 330,000 compounds, 1.5% hits; AID 463082; Q13093; inhibition, % at 3.39 µM; recombinant pPAFAH, FP-rhodamine probe fluorescence polarization;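 active = inhibition above the mean inhibition across the screen plus 3 SD, cut at about 25% in these data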;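 also: inhibitors block binding of the rhodamine activity-based probe so polarization drops; 0% = enzyme with DMSO and 100% = wells lacking pPAFAH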
# Starred values were filed as active, the others as inactive; . = not tested or not shown.
SMILES,GRIN3A LBD mod,PAFAH1B3 FP inh,UCH37 inh,PAFAH1B2 FP inh,PAFAH2 FP inh,pPAFAH FP inh
O=C1c2ccccc2-c2onc3ccc(NCCCn4ccnc4)c1c23,-403,.,11,.,.,105*
Cc1[nH]c2ccccc2c1C(=O)CSc1nc2ccccc2[nH]1,19*,0,7,-1,3,-5
O=C(CCN1C(=O)/C(=C/c2ccccc2Cl)SC1=S)Nc1ccccn1,-2,0,6,2,3,8
COc1ccc(C2=CC3=C(Br)C(=O)C(C)(OC(=O)c4cccs4)C(=O)C3=CO2)cc1 (centres undefined),-21,1,2,9,10,28*
O=C1NN(c2cccc(Br)c2)C(=O)/C1=C\c1ccc(O)cc1,15*,2,.,21,15,17
NS(=O)(=O)c1ccc(N=Nc2c(-c3ccccc3)[nH]n(-c3nc(-c4ccccc4)cs3)c2=O)cc1,26*,6,5,3,12,3
Cc1ccc(S(=O)(=O)NCCC(=O)Nc2ccc(Cl)c(Cl)c2)cc1C,13*,-3,0,25*,-3,0
CCOC(=O)c1c(C)[nH]c(C(=O)N/N=C\c2ccccc2O)c1C,17*,5,.,-2,7,11
O=[N+]([O-])c1ccc(N/N=C/c2ccc(OCc3cccc4ccccc34)cc2)nc1,28*,1,.,0,-3,6
COCCN(C(=O)CC(C)(C)C)c1nnc(-c2cccnc2)s1,-3,2,0,1,2,-1
Cc1cc(NC(=O)CSc2nc3c(sc4ccccc43)c(=O)n2CCCN2CCOCC2)n[nH]1,1,0,-13,5,1,3
CCCOC(=O)C(C)=NNC(=O)c1ccco1,.,.,1,.,.,.
Cc1ccc(S(=O)(=O)Nc2cccc(Cl)c2)cc1NC(=O)c1cccnc1,0,1,5,2,2,11
O=C1CNC(=O)c2c(nc3n2CCC3)N1,11*,6,-2,4,-2,0
Cc1ccc(C(=O)Nc2cc(Cl)ccc2N2CCCCC2)s1,22*,-1,0,2,-6,1
Cc1cc(C)c(NC(=O)COC(=O)c2cccc3c2C(=O)c2ccccc2C3=O)c(C)c1,-30,11,4,0,15,11
Cc1ccc(Oc2nc(-c3ccccc3)ncc2S(=O)(=O)c2ccc(C)cc2)cc1,11*,4,2,-1,4,3
Cc1cc(S(=O)(=O)Nc2ccc(C(=O)NCC(c3ccccc3)N(C)C)cc2)ccc1F (centres undefined),1,3,0,4,3,7
O=C(CNC(=O)c1cccs1)NN=Cc1ccccc1[N+](=O)[O-],.,.,3,.,.,.
CC(CC(=O)Nc1cc(C)ccn1)=NNC(=O)c1ccc(C)cc1,.,.,3,.,.,.
Cc1ccc(Sc2ccc(NC(=O)CCN3C(=O)NC4(CCCC4)C3=O)cc2)c(C)c1,-2,2,4,7,38*,32*
CCNC(=O)NC(=O)COC(=O)c1cccc(NS(=O)(=O)/C=C/c2ccccc2)c1,-6,-8,0,1,4,4
CC1CC(C)CN(C(=O)CNS(=O)(=O)c2ccc(Br)s2)C1 (centres undefined),-1,8,1,22,4,-3
CN(N=Cc1cccnc1)c1cnc2ccccc2n1,.,.,-17,.,.,.
CCC(CC)n1[nH]c(=O)cc1N,14*,5,1,1,-5,5
CC(C)(C)[C@H]1COC(=O)[C@@H](Cc2ccc(F)cc2)CC/C=C/C[C@@H](CC(=O)N[C@H](CO)Cc2ccccc2)C(=O)N1,-1,4,5,31*,4,7

# Assay outcomes as filed in PubChem.
